For 78 compounds, inhibition results are on record in ChEMBL document CHEMBL2429829, “Inhibitors of the aminoglycoside 6'-N-acetyltransferase type Ib [AAC(6')-Ib] identified by in silico molecular docking” (Bioorg Med Chem Lett, 2013).

The test in a line: Inhibition of aminoglycoside 6'-N-acetyltransferase Ib (unknown origin)-mediated acetylation expressed in Escherichia coli using kanamycin A and acetyl CoA as substrate at 100 uM preincubated for 10 mins followed by enzyme addition by spectrophotometric analysis relative to control. Summed up: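 Enzyme: thioredoxin-fused AAC(6′)-Ib, arabinose-induced in E. coli, partially purified by DEAE ion exchange. Reaction: 20 mM Tris pH 7.5, 0.2 mM DTNB, 50 μM acetyl CoA, 18 μM kanamycin A, compound at 100 μM in 10% DMSO. Mix held 10 min at room temperature before enzyme added. CoA–SH release read at 412 nm. Percent inhibition from initial velocities versus no-compound reactions; mean of three experiments.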
The compound `CCc1ccc(-c2nc3ccccc3c(C(=O)Nc3ccc(C(=O)N4CCCC4)cc3)c2C)cc1` gave an inhibition of 0%. `CC[C@H](C1=NN2C(=N)/C(=C\c3ccc(-c4cccc(C(=O)O)c4)o3)C(=O)N=C2S1)c1ccccc1`: the inhibition amounted to 0%. On to `Cc1ccc(S(=O)(=O)Nc2cc3c(c4ccccc24)O[C@]2(C3)N(C)c3ccccc3C2(C)C)c(C)c1`, for which the inhibition was 0%. As for `O=C1NC(=O)N(c2ccccc2)C(=O)/C1=C/c1cc(Cl)ccc1OCc1ccc(C(=O)O)cc1`, the inhibition was determined as 0%. With `O=C1NC(=O)N(c2ccc(F)cc2)C(=O)/C1=C/c1cc(Cl)ccc1OCc1ccc(C(=O)O)cc1`, the inhibition was determined as 0%. For `Cc1ccc(N2C(=O)C[C@@H](N3CCN(c4nc5ccccc5s4)CC3)C2=O)c(C)c1` the value was 0%. On to `O=C(CSc1nc2ccccc2c(=O)n1Cc1ccccc1)c1cc2ccccc2o1`, for which the inhibition stood at 0%. In the case of `Cc1c(O)cccc1C(=O)N1CCC[C@@H]1c1nc(-c2ccccc2)no1`, the inhibition came out at 0%. `Cc1ccc(C(=O)COc2cccc(N3C(=O)[C@@H]4[C@H]5CC[C@H](C5)[C@@H]4C3=O)c2)cc1C`: the inhibition was found to be 0%. Regarding `O=C(Nc1ccccc1)c1ccccc1/N=C/c1ccc(/C=N/c2ccccc2C(=O)Nc2ccccc2)cc1`, the inhibition was 0%.

In the case of `Cc1ccc(-c2nnn(CC(=O)Nc3ccc4c(c3)OCCO4)n2)cc1`, the inhibition amounted to 0%. `Cn1c(COc2nnc(-c3ccccc3)c3ccccc23)nc2ccccc21` showed an inhibition of 0%. Compound `Cc1nc(N/N=C/c2ccc(OC(=O)c3cccnc3)cc2)c2c3c(sc2n1)CCCC3` displayed an inhibition of 0%.

For the compound `c1ccc2oc(-c3nn4c(-c5ccncc5)nnc4s3)cc2c1`, the inhibition was 0%. With `O=C1c2cccc3cccc(c23)C(=O)N1CCCc1nc2sc3c(c2c(=O)[nH]1)CCCC3`, the inhibition worked out at 0%. For `Cn1c(SCC(=O)Nc2cccc3ccccc23)nnc1-c1ccc(F)cc1`, the inhibition was 0%. `Cc1cc(C)c2nc(Nc3nc(C)cc(-c4ccccc4)n3)nc(C)c2c1` came in with an inhibition of 0%.

Compound `Cc1ccccc1Nc1nnc(-c2ccc(C(=O)NCCO)cc2)c2ccccc12` registered an inhibition of 0%.

With `S=C(N/N=C1/CCCc2c1[nH]c1ccc(C3CCCCC3)cc21)Nc1ccccc1`, the inhibition amounted to 0%. `Cc1ccc(NC(=O)c2ccccc2N2C(=O)[C@@H]3[C@@H]4C=C[C@@H]([C@H]5C[C@@H]45)[C@@H]3C2=O)cc1C` yielded an inhibition of 0%. `Cc1ccc2nc(C)cc(C(=O)OCC(=O)c3ccc(-c4ccccc4)cc3)c2c1` registered an inhibition of 0%. `O=C1C(=Cc2ccco2)C(=O)N(c2ccccc2)C(=O)N1c1ccccc1` yielded an inhibition of 0%.

As to `CCc1cc(Br)ccc1N1C(=O)[C@H]2C3c4ccccc4C(c4ccccc43)[C@@H]2C1=O`, the inhibition is 0%. `O=C1NC(=S)N(c2ccccc2)C(=O)/C1=C/c1ccc(OCc2ccccc2)cc1` yielded an inhibition of 0%. The compound `CC(C)(NC(=O)CCn1ccc(=O)[nH]c1=O)c1cccc2ccccc12` registered an inhibition of 0%. For `Cc1ccc2nc(-c3ccc(Cl)c(NC(=S)NC(=O)c4ccccc4C)c3)oc2c1` the value was 0%; for `O=C(NC1CCCc2c1cnn2-c1ccccc1F)c1ccc(-n2ccnc2)cc1` (stereo not drawn), 15%; for `O=c1oc2ccc(Br)cc2cc1C1=Nn2c(nc3ccccc3c2=O)SC1`, 0%. For the compound `O=C1C(=Cc2ccc(-c3ccc(Cl)cc3[N+](=O)[O-])o2)C(=O)N(c2ccccc2)C(=S)N1c1ccccc1`, the inhibition stood at 0%. `O=C(Nc1nccs1)c1cccc(N2C(=O)c3cccc4c([N+](=O)[O-])ccc(c34)C2=O)c1` had an inhibition of 0%. `Cc1ccc(NC(=O)COc2ccc3c4c(c(=O)oc3c2)CCCCC4)cc1` showed an inhibition of 0%. `O=C1C(=Cc2ccco2)C(=O)N(c2ccccc2)C(=S)N1c1ccccc1` returned an inhibition of 0%.

`Cc1cccc(C)c1NC(=O)C(Cc1c[nH]c2ccccc12)NC(=O)Oc1ccccc1` (stereo not drawn): the inhibition came out at 0%.

The compound `COc1cc(/C=C2\C(=O)NC(=S)N(c3ccccc3)C2=O)ccc1OCc1ccc(C(=O)O)cc1` showed an inhibition of 0%. As to `O=C(c1ccc(N2CCCCC2)cc1)N1CCC2c3ccccc3NC2[C@@H]1c1ccccn1` (stereo partly drawn), the inhibition was found to be 0%.

Consider `Cc1ncc(CNC2CCCc3nc(-c4ccccc4)ncc32)n1C` (stereo not drawn), for which the inhibition was 0%. For the compound `O=C(Nc1ccccc1N1CCCCC1)c1cccc(-c2cc3ccccc3oc2=O)c1`, the inhibition came out at 0%. `O=C(Nc1ccc(Oc2cccnc2)cc1)[C@@H]1CCCCN1Cc1ccc2c(c1)CCO2` registered an inhibition of 0%. The value for `Cc1cccc(C)c1NC(=O)COc1ccc2c3c(c(=O)oc2c1)CCCCC3` was 0%; that for `Cc1ccc2nc(N3C(=O)c4cccc5cccc(c45)C3=O)sc2c1` was 0%. `O=C1NCCN(Cc2cccc(F)c2F)[C@H]1CC(=O)N1CCc2c([nH]c3ccccc23)C1` returned an inhibition of 0%. For `O=c1[nH]c(-c2cccc(OCc3ccccc3)c2)nc2sc3c(c12)CCCC3` the value was 0%.

As to `Cc1ccc(S(=O)(=O)Nc2c3ccccc3c(O)c3c4c(oc23)CC(C)(C)CC4=O)cc1`, the inhibition was 0%. Compound `COc1ccc(F)cc1C(=O)C1CCCN(C(=O)c2ccc(Cn3cnnn3)cc2)C1` (stereo not drawn) returned an inhibition of 0%. On to `CC(C)(C)NC(=O)c1cccc(NC(=O)c2ccc3c(c2)C(=O)N(Cc2ccncc2)C3=O)c1`, for which the inhibition came out at 0%. For `Cc1ccc(-c2csc(NC(=S)NC(=O)c3ccccc3Br)n2)cc1` the value was 0%; for `O=C(CSc1nnnn1-c1ccccc1)Nc1ccc(-c2ccc([N+](=O)[O-])cc2)cc1`, 0%.

As to `O=C(NC(=S)Nc1ccc2c3c(oc2c1)CCCC3)c1ccc2c(c1)OCO2`, the inhibition was 0%. For the compound `O=C(OCc1ccc(S(=O)(=O)c2ccccc2)cc1)c1ccc2c(c1)-c1ccccc1C2=O`, the inhibition was determined as 0%.

`O=C1NC(=O)N(c2ccc3c(c2)OCO3)C(=O)/C1=C/c1ccc(-c2ccc(F)cc2)o1` registered an inhibition of 0%. The value for `Cc1c(C(=O)Nc2ccc3c(c2)Cc2ccccc2-3)cccc1[N+](=O)[O-]` was 0%; that for `COc1cccc(Nc2nc(C3(C)CC4(CC(C)OC4=O)C(=O)O3)cs2)c1` (stereo not drawn) was 0%. `O=C1[C@@H]2[C@H](C(=O)N1/N=C/c1ccccc1OCc1ccc(Cl)cc1)[C@@H]1C=C[C@H]2C1` returned an inhibition of 12%.

`O=C(c1ccc2nc(C3CC3)oc2c1)N1CCC(CCc2ccccc2)CC1` displayed an inhibition of 0%. On to `Cc1nn(Cc2ccc(F)cc2)c(C)c1NC(=O)c1cc(-c2ccc(F)cc2)on1`, for which the inhibition came to 0%.

Turning to `COC(=O)c1ccc(N2C(=O)NC(=O)/C(=C\c3ccccc3OCc3ccc(C(=O)O)cc3)C2=O)cc1`, the inhibition came out at 0%. Take `Cc1ccnc(Nc2nc(-c3ccc4ccccc4c3)cs2)c1`: the inhibition turned out to be 0%. Compound `Cc1ccc(-c2cc(C(=O)NCc3ccc(S(N)(=O)=O)cc3)c3ccccc3n2)cc1C` yielded an inhibition of 0%.

`O=C(c1cc(-c2ccccc2Cl)nc2ccccc12)N1CCN(Cc2ccc3c(c2)OCO3)CC1` yielded an inhibition of 0%. For `O=C(NC(=S)Nc1nc(-c2cccc3ccccc23)cs1)c1ccc2c(c1)OCCO2` the value was 0%; for `O=C(O)c1ccc2c(c1Nc1cccc3c1C(=O)c1ccccc1C3=O)C(=O)c1ccccc1C2=O`, 0%; for `O=C(c1cc(-c2ccc3c(c2)OCO3)nc2ccccc12)N1CCN(c2ccccc2F)CC1`, 0%. As for `O=C(Nc1ccc2c(c1)C(=O)c1ccccc1C2=O)c1cccc([N+](=O)[O-])c1`, the inhibition is 0%. For `NC(=O)c1c(NC(=O)c2cc(-c3ccc4c(c3)OCO4)nc3ccccc23)sc2c1CCCCCC2`, the inhibition worked out at 0%.

Take `O=C1C(=Cc2ccc(-c3ccccc3[N+](=O)[O-])o2)C(=O)N(c2ccccc2)C(=S)N1c1ccccc1`: the inhibition stood at 0%. The value for `CN1C(=O)c2ccc(NC(=O)[C@H]3CC(=O)N(c4ccccc4)C3)cc2C1=O` was 0%; that for `O=C1C[C@H](c2ccc3cccc(O)c3n2)c2ccc(N3CCOC3=O)cc2N1` was 0%; that for `O=C(/C=C/c1cccc2ccccc12)N1CCN(CCN2C(=O)c3cccc4cccc(c34)C2=O)CC1` was 0%. `O=C(NCc1ccc(-c2nc3ccccc3o2)cc1)c1cccc(-c2cc3ccccc3oc2=O)c1` came in with an inhibition of 0%.

`Brc1ccc2nc(Nc3cccc4ccccc34)nc(-c3ccccc3)c2c1` yielded an inhibition of 0%. In turn, `Cc1ccc(C(=O)O)cc1NC(=S)NC(=O)c1cccc2c(Br)cccc12` returned an inhibition of 0%. For the compound `O=C(c1cccc([N+](=O)[O-])c1)c1ccc2c(c1)C(=O)N(c1cccc(-c3nc4ccccc4o3)c1)C2=O`, the inhibition is 0%.

With `Cc1ccc(N2C(=O)NC(=O)/C(=C\c3ccc(-c4ccccc4C(=O)O)o3)C2=O)cc1`, the inhibition worked out at 0%. On to `O=C(c1ccc2c3c(cccc13)CC2)[C@H]1CCCN(C(=O)c2cn3ccccc3n2)C1`, for which the inhibition was found to be 0%.

In turn, `Cc1ccc2nc(NC(=S)NC(=O)c3oc4ccccc4c3C)sc2c1` showed an inhibition of 0%.

Compound `O=C1C(=Cc2ccc(-c3ccccc3Cl)o2)C(=O)N(c2ccccc2)C(=S)N1c1ccccc1` came in with an inhibition of 0%. On to `N#Cc1cccc(Oc2ccc(-c3nc4ccccc4nc3-c3ccccc3)cc2)c1C#N`, for which the inhibition worked out at 0%. `Cc1ccc2c(c1)CCCN2C(=O)c1cc(-c2ccc3c(c2)OCO3)nc2ccccc12`: the inhibition is 10%.

A word on the inhibition: it is the relative decrease from the control value, in per cent.
